Laboratory results published in ChEMBL document CHEMBL4808182, “Discovery of the Soluble Guanylate Cyclase Activator Runcaciguat (BAY 1101042)” (J Med Chem, 2021).
Activity calls are given as the source filed them. The rule behind the calls is not given here.

What was measured:
Rattus norvegicus [1] = assay: Reduction in blood pressure in spontaneous hypertensive Wistar rat at 0.3 to 3 mg/kg, po by radiotelemetry relative to control; type: functional; parameters: scale not given: the % may be the effect or the level left; settings: dose 0.3-3 mg/kg
[2] = Half life in Beagle dog at 0.3 mg/kg, iv measured up to 24 hrs by LC-MS analysis; type: ADME, organism-based, Canis lupus familiaris; settings: in vivo
[3] = Half life in Wistar rat at 0.3 mg/kg, iv measured up to 24 hrs by LC-MS analysis; type: ADME, organism-based; settings: in vivo
Rattus norvegicus [4] = assay: In vivo activation of sGC in po dosed renin-transgenic rat carrying [RenTG(mRRen2)27] gene assessed as increase in creatinine clearance pretreated with NO-synthase inhibitor L-NAME followed by compound administration twice daily for 21 days; type: functional, organism-based; settings: dose 1-10 mg/kg, time 21.0 day
Procedure, shortened: (§1)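 L-NAME-treated renin transgenic rats were dosed BID. At study end, protein-to-creatinine ratio (mg/mmol) came from urinary protein and creatinine. Creatinine clearance (mL/min) came from plasma and urinary creatinine plus urine volume.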

Rattus norvegicus [5] = assay: In vivo activation of sGC in po dosed renin-transgenic rat carrying [RenTG(mRRen2)27] gene assessed as decrease in proteinuria pretreated with NO-synthase inhibitor L-NAME followed by compound administration twice daily for 21 days; type: functional, organism-based; settings: dose 1-10 mg/kg, time 21.0 day; procedure, shortened: as §1
Rattus norvegicus [6] = assay: Effect on blood pressure in spontaneous hypertensive Wistar rat at 0.1 mg/kg, po by radiotelemetry; type: functional, organism-based
Procedure, shortened: (§2)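 Spontaneously hypertensive rats were given single oral doses of 0.1–3.0 mg/kg. Mean arterial pressure and heart rate were monitored for at least 24 h post dose, as % change.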

[7] = Half life in cynomolgus monkey at 0.1 mg/kg, iv measured up to 24 hrs by LC-MS analysis; type: ADME, organism-based, Macaca fascicularis; settings: in vivo
[8] = Blood clearance in Beagle dog at 0.3 mg/kg, iv measured up to 24 hrs by LC-MS analysis; type: ADME, organism-based, Canis lupus familiaris; settings: whole blood
[9] = Oral bioavailability in cynomolgus monkey at 0.1 mg/kg measured up to 24 hrs by LC-MS analysis; type: ADME, organism-based, Macaca fascicularis; settings: in vivo
Coronary artery = assay: Vasorelaxant activity in porcine coronary artery assessed as inhibition of U-46619-induced contractions; type: functional, tissue-based; settings: Sus scrofa
Aorta = assay: Vasorelaxant activity in Chinchilla rabbit aortic ring assessed as inhibition of phenylephrine-induced contractions; type: functional, tissue-based; settings: Oryctolagus cuniculus
[10] = molecular target: T1, Guanylate cyclase soluble subunit alpha-1 (Rattus norvegicus) (UniProt P19686); assay: Activation of recombinant rat sGC alpha1 subunit expressed in CHO cells assessed as induction of [32P-cGMP] formation by measuring efficacy using alpha-[32P-GTP] as substrate measured after 6 mins by luminescence assay relative to control; type: cell-based; settings: filed as activator
T1 sequence (whole entry): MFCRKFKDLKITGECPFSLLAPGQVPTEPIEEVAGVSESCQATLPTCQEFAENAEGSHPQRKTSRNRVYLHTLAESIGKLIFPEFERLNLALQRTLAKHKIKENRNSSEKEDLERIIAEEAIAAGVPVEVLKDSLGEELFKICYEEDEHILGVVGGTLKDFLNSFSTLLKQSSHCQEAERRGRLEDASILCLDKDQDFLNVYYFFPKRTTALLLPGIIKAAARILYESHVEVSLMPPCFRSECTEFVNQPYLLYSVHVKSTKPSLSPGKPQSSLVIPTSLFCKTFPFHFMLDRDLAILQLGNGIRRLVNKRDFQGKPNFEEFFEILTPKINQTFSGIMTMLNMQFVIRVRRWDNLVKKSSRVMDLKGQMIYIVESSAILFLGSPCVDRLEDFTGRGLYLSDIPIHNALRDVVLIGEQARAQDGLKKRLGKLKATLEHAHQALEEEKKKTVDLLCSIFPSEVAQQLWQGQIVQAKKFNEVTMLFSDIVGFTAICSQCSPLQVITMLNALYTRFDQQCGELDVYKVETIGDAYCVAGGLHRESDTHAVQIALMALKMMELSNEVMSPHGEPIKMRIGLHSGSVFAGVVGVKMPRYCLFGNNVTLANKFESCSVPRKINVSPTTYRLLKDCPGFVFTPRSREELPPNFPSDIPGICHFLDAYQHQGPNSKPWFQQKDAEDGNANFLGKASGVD

Rattus norvegicus [11] = assay: Effect on blood pressure in normotensive Wistar rat at 1 to 3 mg/kg, po by radiotelemetry; type: functional, organism-based; settings: dose 1-3 mg/kg
[12] = molecular target: T1, Guanylate cyclase soluble subunit alpha-1 (Rattus norvegicus); assay: Activation of recombinant rat sGC alpha1 subunit expressed in CHO cells assessed as induction of [32P-cGMP] formation at 0.01 to 100 uM using alpha-[32P-GTP] as substrate measured after 6 mins in presence of NO by luminescence assay; settings: filed as activator, dose 0.01-100 µM
Rattus norvegicus [13] = species on record: Rattus norvegicus; assay: Effect on contractility in Wistar rat; type: functional
Procedure, shortened: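 Rat hearts in Langendorff perfusion were exposed to 10 nM–10 μM. Coronary perfusion pressure, heart rate, LVDP and +dp/dt were recorded.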

[14] = molecular target: T1, Guanylate cyclase soluble subunit alpha-1 (Rattus norvegicus); assay: Activation of recombinant rat sGC alpha1 subunit expressed in CHO cells assessed as induction of [32P-cGMP] formation by measuring fold change at 0.01 uM using alpha-[32P-GTP] as substrate measured after 6 mins by luminescence assay; settings: filed as activator
Procedure, shortened: (§3)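 Highly purified recombinant sGC enzyme was tested for stimulation of cGMP production across 0.01 to 100 μM of compound. The read-out was fold activation over basal enzyme activity. The method followed earlier published sGC stimulator/activator characterization.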

Rattus norvegicus [15] = assay: Effect on heart rate in spontaneous hypertensive Wistar rat at 0.1 mg/kg, po by radiotelemetry; type: functional, organism-based; procedure, shortened: as §2
[16] = Oral bioavailability in Beagle dog at 0.1 mg/kg measured up to 24 hrs by LC-MS analysis; type: ADME, organism-based, Canis lupus familiaris; settings: in vivo
Rattus norvegicus [17] = assay: Effect on tachycardia reflex in normotensive Wistar rat at 1 to 10 mg/kg, po by radiotelemetry; type: functional, organism-based; settings: dose 1-10 mg/kg
Procedure, shortened: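 Conscious normotensive rats with telemetric implants received oral doses of 1, 3 or 10 mg/kg. Mean arterial pressure and heart rate were recorded continuously beyond 24 h.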

[18] = molecular target: T1, Guanylate cyclase soluble subunit alpha-1 (Rattus norvegicus); assay: Activation of recombinant rat sGC alpha1 subunit expressed in CHO cells assessed as induction of [32P-cGMP] formation by measuring fold change at 100 uM using alpha-[32P-GTP] as substrate measured after 6 mins by luminescence assay; settings: filed as activator; procedure, shortened: as §3
Rattus norvegicus [19] = assay: In vivo activation of sGC in Wistar rate assessed as decrease in blood pressure at 0.03 to 0.1 mg/kg, iv administered as bolus injection; type: functional, organism-based; settings: dose 0.03-0.1 mg/kg
Procedure, shortened: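 Anaesthetized rats received an iv bolus of 0.03 or 0.1 mg/kg, with or without ODQ pretreatment. Blood pressure and heart rate were recorded over time.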

[20] = molecular target: T1, Guanylate cyclase soluble subunit alpha-1 (Rattus norvegicus); assay: Activation of recombinant rat sGC alpha1 subunit expressed in CHO cells assessed as induction of [32P-cGMP] formation at 0.01 to 100 uM using alpha-[32P-GTP] as substrate measured after 6 mins in presence of ODQ by luminescence assay; type: cell-based; settings: filed as activator, dose 0.01-100 µM
[21] = Volume of distribution at steady state in Wistar rat at 0.3 mg/kg, iv measured up to 24 hrs by LC-MS analysis; type: ADME, organism-based; settings: in vivo, read-out: Vdss
[22] = Activation of recombinant rat sGC expressed in CHO cells pretreated with ODQ for 3 hrs followed by compound treatment by luminescence assay; type: cell-based

half-life [2]: 4.3 h | half-life [3]: 7.5 h | half-life [7]: 10 h | clearance [8]: 23.3 mL/min/kg | bioavailability [9]: 81% | IC50 (Coronary artery): 137 nM | IC50 (Aorta): 39 nM | Efficacy [10]: 58% | Activity [12]: Active | fold change (FC) [14]: 2.6 | bioavailability [16]: 48% | fold change (FC) [18]: 9.3 | Activity [20]: Active | Vd [21]: 1.4 L/kg | EC50 [22]: 2.1 nM
SMILES: C[C@H]([C@H](C(=O)Nc1cc([C@@H](CC(=O)O)C2CC2)ccc1Cl)c1ccc(Cl)cc1)C(F)(F)F [RUNCACIGUAT]
Activity (Rattus norvegicus [1]): 5% | Activity (Rattus norvegicus [4]): Dose-Dependent Effect | Activity (Rattus norvegicus [5]): Dose-Dependent Effect | Activity (Rattus norvegicus [6]): inactive | Activity (Rattus norvegicus [11]): inactive | Activity (Rattus norvegicus [13]): inactive | Activity (Rattus norvegicus [15]): inactive | Activity (Rattus norvegicus [17]): Active | Activity (Rattus norvegicus [19]): Dose-Dependent Effect
